Measured values published in ChEMBL document CHEMBL1914282 (J Med Chem, 2011).
Activity calls are given as the source filed them. The rule behind the calls is not given here.

What was measured:
[1] = target: T1, G-protein coupled receptor 35 (Homo sapiens, UniProt Q9HC97); experiment: Agonist activity at GPR35 in human HT-29 cells assessed as desensitization of 1 uM zaprinast-induced DMR after 1 hr by dynamic mass redistribution assay; format: functional, cell-based
[2] = target: T1, G-protein coupled receptor 35; experiment: Agonist activity at GPR35 in human U20S cells expressing beta-lactamase and GPR35-GA14-VP16 transcription factor fusion protein assessed as transcriptional activation after 5 hrs by tango beta-arrestin translocation reporter assay; format: functional, cell-based, U2OS
Outline: (§1)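 Tango GPR35-bla U2OS cells, which express GPR35–TEV site–Gal4-VP16 and β-arrestin/TEV protease, seeded at 10000 cells/well and cultured overnight. Ligand stimulation for 5 h at 37 °C/5% CO2, then 2 h with LiveBLAzer FRET B/G substrate.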

[3] = target: T1, G-protein coupled receptor 35; experiment: Agonist activity at GPR35 in human HT-29 cells after 1 hr by dynamic mass redistribution assay; format: functional, cell-based
Outline: (§2)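 HT-29 monolayer grown overnight on resonant waveguide grating biosensor plates. Cells washed twice, held in HBSS (20 mM Hepes, pH 7.1) for 1 h at 26 °C, then a 2 min baseline taken before compound addition. Response recorded as resonant wavelength shift (pm) over 1 h. Compounds diluted from 10 mM DMSO stocks.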

HT-29 = experiment: Induction of dynamic mass redistribution in human HT-29 cells transfected with receptor-targeting iRNA-based shRNA for GPR35 knock out at 10 uM; format: functional, cell-based
Outline: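 HT-29 seeded on biosensor plates at 5000 cells/well, 24 h at 37 °C. Transiently transfected with GFP-tagged shRNA plasmids against human GPR35, or control plasmid, at 0.05 μg DNA per well. Medium changed on day 3. About 48 h post-transfection, DMR agonist assay run with compounds at 10 μM, four replicates.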

[4] = target: T1, G-protein coupled receptor 35; experiment: Agonist activity at GPR35 in human HT-29 cells after 1 hr by dynamic mass redistribution assay relative to zaprinast; format: functional, cell-based; set-up: concentration or dose not given beside the values
Outline: as §2, with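 “h. […]” for “h.”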

[5] = target: T1, G-protein coupled receptor 35; experiment: Agonist activity at GPR35 in human U20S cells expressing beta-lactamase and GPR35-GA14-VP16 transcription factor fusion protein assessed as transcriptional activation up to 128 uM after 5 hrs by tango beta-arrestin translocation reporter assay; format: functional, cell-based; details: U2OS
Outline: as §1, with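 “substrate. Coumarin:fluorescein ratio read as reporter response, doses up to 128 μM, n = 4.” for “substrate.”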

[6] = target: T1, G-protein coupled receptor 35; experiment: Agonist activity at GPR35 in human HT-29 cells after 1 hr by dynamic mass redistribution assay in presence of GPR35 antagonist SPB05142; format: functional, cell-based
[7] = target: T1, G-protein coupled receptor 35; experiment: Agonist activity at GPR35 in human HT-29 cells after 1 hr by dynamic mass redistribution assay in presence of 64 uM GPR35 antagonist SPB05142; format: functional, cell-based
[8] = target: T1, G-protein coupled receptor 35; experiment: Agonist activity at GPR35 in human U20S cells expressing beta-lactamase and GPR35-GA14-VP16 transcription factor fusion protein assessed as transcriptional activation after 5 hrs by tango beta-arrestin translocation reporter assay relative to zaprinast; format: functional, cell-based; details: U2OS
Outline: as §1, with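 “substrate. Coumarin:fluorescein ratio read as reporter response, doses up to 128 μM, n = 4.” for “substrate.”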

[9] = target: T1, G-protein coupled receptor 35; experiment: Agonist activity at GPR35 in human HT-29 cells assessed as receptor internalization at 1 uM after 1 hr by fluorescence imaging; format: functional, cell-based
Outline: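 HT-29 seeded in chamber slides at 10000 cells/well and grown 24 h at 37 °C. Cells exposed to compound or DMSO for 1 h at 37 °C, fixed in 4% formaldehyde, then blocked and permeabilized. Stained with anti-GPR35 (intracellular domain, 1:500, 24 h), then a fluorescent secondary antibody (1:500, 1 h, room temperature). GPR35 location assessed by confocal imaging.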

T1 sequence (Q9HC97 whole entry, the tested form may be a part): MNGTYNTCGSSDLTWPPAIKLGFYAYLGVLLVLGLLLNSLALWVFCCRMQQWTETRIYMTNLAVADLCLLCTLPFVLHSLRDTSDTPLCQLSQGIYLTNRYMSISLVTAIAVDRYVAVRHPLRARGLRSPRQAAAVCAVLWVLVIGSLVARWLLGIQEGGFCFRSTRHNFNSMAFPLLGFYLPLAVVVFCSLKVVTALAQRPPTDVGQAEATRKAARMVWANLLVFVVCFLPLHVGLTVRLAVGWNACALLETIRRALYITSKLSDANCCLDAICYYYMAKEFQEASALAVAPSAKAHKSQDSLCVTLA

For `CCCCc1ccc(C2(C)OC(=C(C#N)C#N)C(C#N)=C2C)cc1` (configuration not stated), which IC50 [1] is on record?
Its IC50 is 6.4 µM.

And the EC50 ([2]; u2os)?
The EC50 was “Not Active”.

What about the EC50 [3] of the same molecule?
The EC50 was 15.3 µM.

For `CCCOc1ccccc1-c1nc2[nH]nnc2c(=O)[nH]1`, which Activity (HT-29) is on record?
The Activity was “inactive”.

Which results are given for `CC1=C(C#N)C(=C(C#N)C#N)OC12c1ccccc1-c1ccccc12`?
Activity [4]: 90%; IC50 [1]: 21.6 µM; Activity [5]: inactive; EC50 [3]: 6.6 µM; Activity [6]: inactive; Activity [7]: inactive

Which results are given for `CCCCCCCCCCCc1c(C(=O)O)sc2c(Br)csc12`?
Activity [4]: 87%; IC50 [1]: 0.57 µM; EC50 ([2]; read-out: EC50): 22.7 µM; Activity [8]: 55%; EC50 [3]: 1.89 µM; Activity [6]: inactive; Activity [7]: inactive

Which EC50 ([2]; u2os) does the source give for `CCOC(=O)c1sc2c(Br)csc2c1C` here?
The EC50 was “Not Active”.

What does the source list for `O=C(O)c1cc2sccc2s1`?
IC50 [1]: 57 µM; EC50 ([2]; u2os): Not Active; EC50 [3]: 42.4 µM

What does the source list for `CCCCCCc1c(C(=O)O)sc2ccsc12`?
Activity [4]: 99%; IC50 [1]: 1.49 µM; EC50 ([2]; read-out: EC50): > 50 µM; Activity [8]: 20%; EC50 [3]: 3.44 µM; Activity [6]: Active; Activity [7]: Active

Which results are given for `CCCCCCCCc1c(C(=O)O)sc2c(Br)csc12`?
Activity [4]: 103%; IC50 [1]: 1.05 µM; EC50 ([2]; read-out: EC50): > 50 µM; Activity [8]: 8%; EC50 [3]: 1.46 µM; Activity [6]: inactive; Activity [7]: inactive

Which results are given for `CCCCCCc1csc2cc(C(=O)O)sc12`?
Activity [4]: 103%; IC50 [1]: 4.69 µM; EC50 ([2]; read-out: EC50): > 50 µM; Activity [8]: 9%; EC50 [3]: 9.4 µM; Activity [6]: inactive; Activity [7]: inactive

`CC1=C(C#N)C(=C(C#N)C#N)OC12CCCCC2` was tested. Which Activity [4] did it give?
The Activity was 106%.

And the IC50 [1]?
The IC50 was 16.4 µM.

And the EC50 ([2]; read-out: EC50)?
The EC50 was greater than 50 µM.

And the Activity [8]?
The Activity was “Active”.

And the EC50 [3]?
Its EC50 is 45.9 µM.

And the Activity [6]?
Its Activity is “Active”.

And the Activity [7]?
Its Activity is “Active”.

How did the Activity [4] turn out when `CC1=C(C#N)C(=C(C#N)C#N)OC1(C)C` was run?
Its Activity is 87%.

What about the IC50 [1] of the same molecule?
Its IC50 is 12.1 µM.

What about the Activity (HT-29) of the same molecule?
The Activity was “inactive”.

And the EC50 ([2]; read-out: EC50)?
The EC50 was greater than 50 µM.

And the Activity [8]?
Its Activity is “Active”.

And the EC50 [3]?
Its EC50 is 17.1 µM.

And the Activity [6]?
Its Activity is “inactive”.

And the Activity [7]?
Its Activity is “inactive”.

How did the IC50 [1] turn out when `CCCCCCCCCCCCCCCc1c(C(=O)O)sc2c(Br)csc12` was run?
The IC50 was 5.92 µM.

And the EC50 ([2]; u2os)?
The EC50 was “Not Active”.

And the EC50 [3]?
The EC50 was 4.56 µM.

`Cc1c(C(=O)O)sc2c(Br)csc12` was tested. Which Activity [4] did it give?
Its Activity is 105%.

And the IC50 [1]?
The IC50 was 0.11 µM.

What about the Activity [9] of the same molecule?
Its Activity is “Active”.

What about the Activity (HT-29) of the same molecule?
The Activity was “inactive”.

What about the EC50 ([2]; read-out: EC50) of the same molecule?
Its EC50 is 15 µM.

What about the Activity [8] of the same molecule?
The Activity was 104%.

What about the EC50 [3] of the same molecule?
Its EC50 is 0.064 µM.

And the Activity [6]?
Its Activity is “inactive”.

And the Activity [7]?
Its Activity is “inactive”.

Which results are given for `Cc1csc2c1sc1cc(C(=O)O)sc12`?
Activity [4]: 118%; IC50 [1]: 6.07 µM; Activity (HT-29): inactive; EC50 ([2]; read-out: EC50): > 50 µM; Activity [8]: 19%; EC50 [3]: 6 µM; Activity [6]: Active; Activity [7]: Active

What does the source list for `CCCCCCCCCCCCCc1c(C(=O)O)sc2c(Br)csc12`?
Activity [4]: 77%; IC50 [1]: 1.87 µM; EC50 ([2]; u2os): Not Active; Activity [8]: inactive; Activity [5]: inactive; EC50 [3]: 2.31 µM; Activity [6]: inactive; Activity [7]: inactive

For `CC1=C(C#N)C(=C(C#N)C#N)OC1(C)c1ccc(Cl)c(Cl)c1Cl` (configuration not stated), which Activity [4] is on record?
The Activity was 90%.

And the IC50 [1]?
The IC50 was 10.3 µM.

What about the Activity [5] of the same molecule?
The Activity was “inactive”.

And the EC50 [3]?
The EC50 was 11.1 µM.

What about the Activity [6] of the same molecule?
Its Activity is “Active”.

And the Activity [7]?
The Activity was “Active”.

For `CC1=C(C#N)C(=C(C#N)C#N)OC1(C)c1ccc(Cl)c(Cl)c1` (configuration not stated), which Activity [4] is on record?
The Activity was 97%.

What about the IC50 [1] of the same molecule?
The IC50 was 0.06 µM.

And the Activity (HT-29)?
The Activity was “inactive”.

What about the EC50 ([2]; read-out: EC50) of the same molecule?
Its EC50 is 10.2 µM.

What about the Activity [8] of the same molecule?
Its Activity is 29%.

What about the EC50 [3] of the same molecule?
Its EC50 is 0.032 µM.

And the Activity [6]?
The Activity was “inactive”.

What about the Activity [7] of the same molecule?
Its Activity is “inactive”.

`CC1=C(C#N)C(=C(C#N)C#N)OC1(C)c1ccc(F)cc1F` (configuration not stated) was tested. Which IC50 [1] did it give?
Its IC50 is 48.9 µM.

What about the EC50 ([2]; u2os) of the same molecule?
Its EC50 is “Not Active”.

What about the EC50 [3] of the same molecule?
Its EC50 is 53.9 µM.

What does the source list for `CC1=C(C#N)C(=C(C#N)C#N)OC1(c1ccccc1)C(F)(F)F` (configuration not stated)?
Activity [4]: 99%; IC50 [1]: 1.94 µM; EC50 ([2]; read-out: EC50): > 50 µM; Activity [8]: 14%; EC50 [3]: 3.5 µM; Activity [6]: inactive; Activity [7]: inactive

Which results are given for `CC1=C(C#N)C(=C(C#N)C#N)OC1(C)c1c(F)c(F)c(F)c(F)c1F` (configuration not stated)?
IC50 [1]: 4.48 µM; EC50 ([2]; u2os): Not Active; EC50 [3]: 3.35 µM
